Here are results for five substances from article PMC4157762 (Bioconjugate Chemistry, 2014).

Broadly, the IC50 is the midpoint of a concentration-inhibition curve.

One data set is described as follows: Dynamic light scattering. In kind it is physicochemical. Particulars: DLS at stock concentration, 15 measurements, regularization fit. Put shortly: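 Samples were spun 15 min at 18 000 g and measured at stock concentration at 100% laser power until intensity readings were consistent. 15 measurements per sample gave the size distribution by regularization fit. Effective radius and aggregation by intensity and by mass were reported. Controls were maleimide-capped XTEN (negative) and BSA (positive), with BSA re-measured after 10 min at 80 °C and 5 min on ice.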

For the next data set, the system named is HIV-1Ba-L. Description: In vitro antiviral MAGI assay. In kind it is cell-based. As to conditions: read-out: IC50 for inhibition of virus replication, MAGI CCR5 cells, 48 h, β-galactosidase read-out (Gal-screen), triplicate. Put shortly:
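MAGI CCR5 cells are HeLa-derived, express CXCR4, CD4 and CCR5, and carry an HIV-1 LTR–β-galactosidase reporter. Cells were plated at 1 × 10^4 per well and adhered overnight at 37 °C. Medium was replaced with the compound range (up to 10 nM), then HIV-1Ba-L was added. After 48 h, lysates were read with Gal-screen and expressed as % of the no-compound blank. Tested in triplicate with unmodified-peptide and capped-XTEN controls.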

The format of data set [1] is physicochemical. Particulars: as E13; dimer peak of the precursor before conjugation. The gist of the method: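 Vydac C4 column (5 μm, 300 Å, 4.6 × 150 mm), ambient temperature, 1 mL/min. Equilibrated at 5% B, then a linear gradient of 5–50% B over 45 min. 20 μg protein injected. Absorbance read at 214 nm. The thiol-XTEN precursor was run before conjugation.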
The conditions of data set [2]: dosed in rats; cited from earlier work.

In “Dynamic light scattering”, “BSA (heat treated): heat-treated BSA, positive control for aggregation in DLS” displayed an aggregation by intensity of 92.2% and an aggregation by mass of 28%.

“BSA (not heat treated): BSA (Fermentas), DLS control before heat treatment”: in the data set “Dynamic light scattering”, the aggregation by intensity was 0% and the aggregation by mass came out at 0%.

Consider Enfuvirtide, for which the half-inhibitory concentration (IC50) in the data set with HIV-1Ba-L was determined as 0.38 nM.

Consider “SAGSPTPGTSESATPESGPGSEPATSGSETPGTSESATPESGPGSEPATSGSETPGTSESATPESGPGTSTEPSEGSAPGTSESATPESGPGSPAGSPTSTEEGSPAGSPTSTEEGSPAGSPTSTEEGTSESATPESGPGTSTEPSEGSAPGTSESATPESGPGSEPATSGSETPGTSESATPESGPGSEPATSGSETPGTSESATPESGPGTSTEPSEGSAPGSPAGSPTSTEEGTSESATPESGPGSEPATSGSETPGTSESATPESGPGSPAGSPTSTEEGSPAGSPTSTEEGTSTEPSEGSAPGTSESATPESGPGTSESATPESGPGTSESATPESGPGSEPATSGSETPGSEPATSGSETPGSPAGSPTSTEEGTSTEPSEGSAPGTSTEPSEGSAPGSEPATSGSETPTAEAAGCGTAEAASASR [XTEN-1]”, for which the “C4 RPC retention time of suspected disulfide-bonded dimer” value in data set [1] stood at 21.2 min.

Turning to enfuvirtide, in data set [2], the half-life in rats is given as 2.8 h.
